{"source": "paper PMC2781304", "about": "(Biochemistry, 2009)", "key": {"[1]": {"system": "insulin receptor", "details": "cited from earlier work"}, "[2]": {"system": "receptors on the human placental membrane", "details": "ref 62; cited from earlier work"}, "[3]": {"system": "IM-9 cell receptors", "details": "cited from earlier work"}, "[4]": {"system": "primary rat adipocytes", "assay": "Insulin-stimulated lipogenesis", "assay_type": "cell-based", "details": "for maximal lipogenesis: compared with human insulin; for metabolic potency relative to human insulin: lipogenesis in primary rat adipocytes", "summary_of_the_method": "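Adipocytes from male Sprague-Dawley rat epididymal fat pads, collagenase-digested (1 mg/mL, 45 min, 37 °C) in KRH with 3.5% BSA, 0.2 uM adenosine and 2 mM glucose. […] Lipid-extracted label counted, background (tracer without hormone) subtracted. Triplicates, three experiments, four-parameter logistic fit for ED50.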"}, "[5]": {"target": "T1, human insulin receptor on IM9 cells (Homo sapiens, UniProt P06213)", "T1 sequence (P06213 28-1370 isoform P06213-2 limits assumed)": "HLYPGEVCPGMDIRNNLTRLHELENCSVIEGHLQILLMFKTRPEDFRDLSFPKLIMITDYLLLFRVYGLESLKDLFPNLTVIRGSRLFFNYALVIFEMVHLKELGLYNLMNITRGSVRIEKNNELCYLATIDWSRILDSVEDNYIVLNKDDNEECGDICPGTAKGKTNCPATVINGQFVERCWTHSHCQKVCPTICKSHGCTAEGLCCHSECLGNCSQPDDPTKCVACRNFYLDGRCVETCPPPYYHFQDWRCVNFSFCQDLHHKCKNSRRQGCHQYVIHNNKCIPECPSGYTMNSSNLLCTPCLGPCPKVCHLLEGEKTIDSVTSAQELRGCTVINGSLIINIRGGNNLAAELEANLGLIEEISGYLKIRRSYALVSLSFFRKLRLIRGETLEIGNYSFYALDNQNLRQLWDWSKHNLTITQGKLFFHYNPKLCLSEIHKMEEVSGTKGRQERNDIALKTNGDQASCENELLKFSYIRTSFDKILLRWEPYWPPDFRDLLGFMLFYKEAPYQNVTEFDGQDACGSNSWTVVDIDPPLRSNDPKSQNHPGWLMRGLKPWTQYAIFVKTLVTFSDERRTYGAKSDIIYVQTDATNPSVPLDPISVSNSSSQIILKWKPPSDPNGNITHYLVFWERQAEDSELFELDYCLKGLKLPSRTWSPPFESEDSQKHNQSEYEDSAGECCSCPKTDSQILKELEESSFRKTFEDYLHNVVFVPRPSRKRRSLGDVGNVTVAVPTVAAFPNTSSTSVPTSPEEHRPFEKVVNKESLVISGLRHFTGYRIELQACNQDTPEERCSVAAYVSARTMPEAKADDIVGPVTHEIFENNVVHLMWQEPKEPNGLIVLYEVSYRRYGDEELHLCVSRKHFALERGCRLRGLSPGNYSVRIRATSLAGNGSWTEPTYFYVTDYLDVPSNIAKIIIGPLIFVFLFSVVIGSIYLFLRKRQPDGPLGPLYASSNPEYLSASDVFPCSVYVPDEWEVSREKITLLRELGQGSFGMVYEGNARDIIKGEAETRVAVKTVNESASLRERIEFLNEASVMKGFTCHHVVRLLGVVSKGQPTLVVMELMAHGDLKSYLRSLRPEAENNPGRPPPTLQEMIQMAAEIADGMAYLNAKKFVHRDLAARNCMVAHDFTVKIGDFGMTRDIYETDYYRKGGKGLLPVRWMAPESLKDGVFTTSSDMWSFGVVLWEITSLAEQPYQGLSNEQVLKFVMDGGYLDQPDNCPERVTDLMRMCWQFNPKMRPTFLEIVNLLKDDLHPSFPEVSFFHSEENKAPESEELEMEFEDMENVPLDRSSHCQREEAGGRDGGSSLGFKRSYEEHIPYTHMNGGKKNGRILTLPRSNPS", "T1 sequence (P06213 763-1382 partner limits assumed)": "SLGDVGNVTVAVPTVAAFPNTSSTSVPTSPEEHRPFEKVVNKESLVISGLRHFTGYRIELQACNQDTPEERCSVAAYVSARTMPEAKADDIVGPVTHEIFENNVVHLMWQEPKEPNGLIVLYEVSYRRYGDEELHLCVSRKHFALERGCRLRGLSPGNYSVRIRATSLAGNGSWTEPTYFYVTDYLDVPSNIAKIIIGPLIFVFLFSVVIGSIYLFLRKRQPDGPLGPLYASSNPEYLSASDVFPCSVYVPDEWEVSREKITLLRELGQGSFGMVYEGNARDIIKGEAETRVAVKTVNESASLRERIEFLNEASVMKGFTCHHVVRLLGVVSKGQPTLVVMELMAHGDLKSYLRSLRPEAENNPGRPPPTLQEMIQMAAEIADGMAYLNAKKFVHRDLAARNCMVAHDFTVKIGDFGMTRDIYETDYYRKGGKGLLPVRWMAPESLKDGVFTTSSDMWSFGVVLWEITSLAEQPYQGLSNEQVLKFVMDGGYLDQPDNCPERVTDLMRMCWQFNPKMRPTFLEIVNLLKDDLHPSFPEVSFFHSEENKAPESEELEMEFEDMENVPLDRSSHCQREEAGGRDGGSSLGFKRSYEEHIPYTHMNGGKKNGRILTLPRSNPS", "assay": "Association kinetics of 125I-labeled insulins on IM9 cells", "assay_type": "binding", "details": "125I-labeled ligand, 15 °C"}, "[6]": {"system": "NIH 3T3 fibroblasts overexpressing the wild-type human insulin receptor", "assay": "[3H]thymidine incorporation", "assay_type": "cell-based, mouse", "details": "for relative mitogenic potency over relative metabolic potency: thymidine incorporation versus lipogenesis in rat adipocytes"}, "[7]": {"target": "T1, human insulin receptor on IM9 cells", "assay": "Dissociation kinetics of 125I-labeled insulins from IM9 cells", "assay_type": "binding", "details": "prebound 6 h at 15 °C, 40-fold dilution"}, "[8]": {"system": "soluble receptor", "details": "cited from earlier work"}, "[9]": {"details": "ref 66; cited from earlier work"}, "[10]": {"details": "actual data were not shown; cited from earlier work"}, "[11]": {"system": "IM-9 cell receptors", "details": "ref 19; cited from earlier work"}, "[12]": {"system": "rat fat pad", "details": "relative to that of bovine insulin; cited from earlier work"}, "[13]": {"system": "deoxyglucose transport", "details": "ref 19; cited from earlier work"}, "[14]": {"system": "isolated rat adipocytes", "details": "ref 16-18; cited from earlier work"}, "[15]": {"system": "rat adipocytes", "details": "cited from earlier work"}, "[16]": {"system": "rat liver cells", "details": "ref 20; cited from earlier work"}, "[17]": {"system": "soluble IR ectodomain (sIR)", "assay": "Homologous competition for soluble IR ectodomain, PEG precipitation", "assay_type": "binding", "details": "15 pM tracer, 16 h at 4 °C; % of human insulin"}, "[18]": {"system": "HepG2 cells", "details": "ref 31; cited from earlier work"}}, "note": "Values joined by “and” are separate entries in the source; they are usually repeats but may differ in a detail not shown here. Equal entries are not always repeated. Where two headings read alike, the source gives them in different places. Where no end group is shown, it is not given here."}
{"substance": "IleA10 with Ser: insulin with substitution of IleA10 with Ser as in IGF-I and IGF-II (literature) [reference compound]", "values": [{"measurement": "loss of affinity", "setting": "[1]; ref 64", "value": 5, "unit": "fold"}]}
{"substance": "HisB10Asp: human insulin analogue, His to Asp at B10", "values": [{"measurement": "enhancement of the affinity and activity of human insulin", "setting": "[1]; ref 31, 46", "value": "3−5 fold"}]}
{"substance": "B21 to Ala: human insulin with mutation of B21 to Ala (literature)", "values": [{"measurement": "decrease in the level of binding to receptors on the human placental membrane", "setting": "[2]", "value": "~2", "unit": "fold"}, {"measurement": "affinity in IM-9 cells", "setting": "[3]; ref 26", "value": 226, "unit": "%"}]}
{"substance": "lamprey insulin: insulin purified from the islet organ of the river lamprey L. fluviatilis (Insulin B chain SALTGAGGTHLCGSHLVEALYVVCGDRGFFYTPSKT; Insulin A chain GIVEQCCHRKCSIYDMENYCN; ends and bridges not checked; cysteine pairing not given here; UniProt P68988 1-36; P68988 37-57, looked up)", "values": [{"measurement": "maximal lipogenesis", "setting": "[4]", "value": "same maximal lipogenesis as human insulin"}, {"measurement": "metabolic potency relative to human insulin", "setting": "[4]", "value": "9.4% and 9%"}, {"measurement": "incubation time to reach apparent steady state of binding", "setting": "[5]", "value": 6, "unit": "h"}, {"measurement": "mitogenic potency relative to human insulin", "setting": "[6]; thymidine incorporation", "value": 54, "unit": "%"}, {"measurement": "relative mitogenic potency over relative metabolic potency", "setting": "[6]", "value": 5.8}, {"measurement": "maximal response", "setting": "[6]; thymidine incorporation, 10% FBS as maximal response", "value": "same maximal response as serum or human insulin"}, {"measurement": "dissociation of 125I-labeled ligand by dilution alone", "setting": "[7]", "value": "much slower"}, {"measurement": "relative affinity for the soluble receptor based on IC50", "setting": "[8]; ref 9", "value": 130, "unit": "%"}]}
{"substance": "B17 to Val: human insulin with B17 substitution to Val (literature) [reference compound]", "values": [{"measurement": "reduction of affinity, substitutions at B17", "setting": "[8]; solubilized receptor", "value": 2.5, "unit": "fold"}]}
{"substance": "insulin Wakayama: insulin with a ValA3 to Leu mutation found in a diabetic patient", "values": [{"measurement": "potency", "setting": "[9]", "value": 0.2, "unit": "%"}]}
{"substance": "hagfish insulin: insulin from the Atlantic hagfish (Myxine glutinosa), gift from S. Falkmer (Insulin B chain RTTGHLCGKDLVNALYIACGVRGFFYDPTKM; Insulin A chain GIVEQCCHKRCSIYDLENYCN; ends and bridges not checked; cysteine pairing not given here; UniProt P01342 27-57; P01342 95-115, looked up)", "values": [{"measurement": "maximal lipogenesis", "setting": "[4]", "value": "same maximal lipogenesis as human insulin"}, {"measurement": "metabolic potency relative to human insulin", "setting": "[4]", "value": "8.4% and 8%"}, {"measurement": "mitogenic:metabolic potency ratio", "setting": "[10]", "value": 1.0}, {"measurement": "maximal acceleration of dissociation of 125I-labeled porcine insulin", "setting": "[11]", "value": "same maximal acceleration"}, {"measurement": "potency to accelerate the dissociation of 125I-labeled porcine insulin", "setting": "[11]", "value": "5 % of unlabeled porcine insulin"}, {"measurement": "incubation time to reach apparent steady state of binding", "setting": "[5]", "value": 4, "unit": "h"}, {"measurement": "biological activity in rat fat pad", "setting": "[12]", "value": 7, "unit": "%"}, {"measurement": "mitogenic potency relative to human insulin", "setting": "[6]; thymidine incorporation", "value": 32, "unit": "%"}, {"measurement": "relative mitogenic potency over relative metabolic potency", "setting": "[6]", "value": 3.8}, {"measurement": "maximal stimulation", "setting": "[6]; thymidine incorporation, difference not statistically significant", "value": "75 % of that of human insulin"}, {"measurement": "biological activity for deoxyglucose transport", "setting": "[13]", "value": "5−10%"}, {"measurement": "affinity for isolated rat adipocytes, % of that of porcine insulin", "setting": "[14]", "value": 23, "unit": "%"}, {"measurement": "biological activity in stimulating lipogenesis in rat adipocytes", "setting": "[15]; ref 16", "value": 3.8, "unit": "%"}, {"measurement": "biological activity in stimulating lipogenesis in rat adipocytes", "setting": "[15]; ref 51", "value": 4.6, "unit": "%"}, {"measurement": "biological potency in stimulating lipogenesis", "setting": "[15]; same cells, relative to porcine insulin", "value": "3−5%"}, {"measurement": "potency in rat liver cells", "setting": "[16]", "value": 3, "unit": "%"}, {"measurement": "relative affinity for the purified soluble human receptor ectodomain", "setting": "[17]", "value": 22, "unit": "%"}]}
{"substance": "HisA8 human insulin: human insulin with the ThrA8 to His mutation (literature)", "values": [{"measurement": "affinity relative to human insulin in HepG2 cells", "setting": "[18]", "value": 327, "unit": "%"}, {"measurement": "affinity relative to human insulin in IM-9 lymphocytes", "setting": "[3]; ref 47, 56", "value": 300, "unit": "%"}]}
